SKKanGAS inh: S. pyogenes SKKanGAS growth inhibitors in kanamycin, primary screen, streptokinase expression inhibitor project, SKKanGAS strain, BacTiter-Glo luminescence; actives 1.3% (n = 300,000); 6 h; inhibition, % at 7.5 µM;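 active = mean replicate score, as percent of positive control median, at least 50; inconclusive = mean below 50 but one replicate at or above 50; inactive = mean and every replicate below 50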;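 note: strain carries kanamycin resistance gene driven by streptokinase promoter and grows in 40 µg/ml kanamycin; loss of luminescence reflects streptokinase promoter inhibition or plain growth inhibition; 0% = median of DMSO wells and 100% = positive control at its reference dose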
PfHsp90 yeast 2: growth inhibition of PfHsp90-expressing yeast, primary screen, antimalarial PfHsp90 inhibitor project, S. cerevisiae, BacTiter-Glo luminescence, single point, set 2; BacTiter-Glo ATP, 48 h; yeast lacking PDR1 and PDR3 efflux regulators; inhibition, % at 9.4 µM; actives 0.32% (n = 310,000); AID 504621, 2011;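 active = every replicate shows inhibition above about 80%, whatever the replicate mean, limit read from the data; inconclusive = mean inhibition reaches the set limit but some replicate falls short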;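 note: 0% = DMSO neutral controls and 100% = 20 µM radicicol positive controls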
PglD DTNB: C. jejuni PglD acetyltransferase inhibitors, primary screen, biochemical, DTNB colorimetric, single point; UDP-N-acetylbacillosamine N-acetyltransferase PglD (Campylobacter jejuni); purified PglD enzyme, DTNB colorimetric CoA detection; inhibition, % at 12.5 µM; actives 0.098% (n = 360,000); AID 602405, 2012; in the data active = inhibition above about 16%, passing the limit was not always enough; inconclusive = no clear call, values can overlap the other calls
CSC inhib: cancer stem cell viability inhibitors, primary screen, luminescence; inhibition, % at 7.5 µM; actives 1.1% (n = 300,000); cancer stem cell-like cells viability; in the data active = inhibition above about 75%; inconclusive = no clear call, values can overlap the other calls; tested in HMLE shEcad cells
FN deposition inh: inhibitors of fibronectin matrix deposition, primary screen, AH1F cells, Alexa488-fibronectin fluorescence, plate reader | inhibition, % at 12.6 µM | AH1F fibroblasts, overnight | actives 0.086% (n = 350,000) | AID 743247, 2014;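 active = mean inhibition across replicates of 30% or more, regardless of how many single replicates reach that level; inconclusive = mean under 30% yet at least half of replicates reach 30%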;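 note: positive control wells lacked labelled fibronectin entirely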
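Assay system: AH1F fibroblast monolayer, labelled fibronectin deposition. Amount: 10000 cells per well. Also added: labelled fibronectin 24 nM. Compound: single-point pinned compound. Incubation: cell attachment 1 h, compound and FN exposure overnight. Detection: fluorescence after three HBSS washes, excitation 485 nm, emission 525 nm. Read-out: inhibition of fibronectin deposition signal.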
Rtt109 Vps75: inhibitors of C. albicans Rtt109/Vps75 HAT, primary screen, biochemical, ThioGlo CoA-SH fluorescence, plate reader. actives 0.16% (n = 330,000). Histone acetyltransferase RTT109 (Candida albicans (strain SC5314 / ATCC MYA-2876)), …. AID 540336, 2011. purified Rtt109/Vps75, 4 h. inhibition, % at 34.9 µM;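 active = inhibition of at least 50% in every replicate; inconclusive = best replicate reaches 50% inhibition but some replicates fall short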
Target sequence (Q5AAJ8 whole entry, looked up): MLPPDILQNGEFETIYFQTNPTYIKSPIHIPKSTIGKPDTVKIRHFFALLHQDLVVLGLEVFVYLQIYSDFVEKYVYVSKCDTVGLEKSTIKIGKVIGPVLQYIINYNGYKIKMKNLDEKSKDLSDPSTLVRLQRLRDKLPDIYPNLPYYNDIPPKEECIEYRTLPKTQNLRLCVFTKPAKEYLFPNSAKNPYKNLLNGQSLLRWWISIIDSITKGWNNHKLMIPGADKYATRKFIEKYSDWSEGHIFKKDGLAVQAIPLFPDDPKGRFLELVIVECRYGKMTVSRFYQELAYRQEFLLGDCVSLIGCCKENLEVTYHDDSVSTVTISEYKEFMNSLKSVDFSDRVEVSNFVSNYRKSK
* = called active by the depositor; ? = inconclusive; . = no result shown. Sampled rows, rich in hits. Any-hit rate of the full collection: about 1.7%.

SMILES	SKKanGAS inh	PfHsp90 yeast 2	PglD DTNB	CSC inhib	FN deposition inh	Rtt109 Vps75
Cc1nnc(C)n1/N=C/c1cc(Br)ccc1O	14.6	-5.1	-7.9	-3.0	.	-16.8
CCOC(=O)c1sc(NC(=O)c2cccs2)cc1C	1.4	14.8	2.9	-7.7	.	-7.1
Cc1noc(C)c1S(=O)(=O)N(C)C[C@@H]1Oc2ccc(NC(=O)C3CC3)cc2CC(=O)N([C@@H](C)CO)C[C@H]1C	.	.	4.4	.	.	.
O=C(O)C1=C[C@H](c2coc3ccccc3c2=O)C[C@H](OCCCCO)O1	2.3	13.0	-0.9	-0.6	-3.2	0.2
N#C/C(=C(/O)COc1ccc(Cl)cc1)c1nc2ccccc2s1	89.9*	18.3	.	98.9*	-27.6	-23.2
COc1ccc2[nH]c3c(=O)n(N)c(=O)[nH]c3c2c1	-5.8	3.1	1.6	2.6	1.6	-7.6
O=C(NCc1ccccc1)OC1CC2CC1[C@H]1CCCCN1C2=O (stereo partly drawn)	.	.	.	.	-6.5	.
O=C(CSc1nnc(CNC(=O)c2ccc(F)cc2)o1)NCc1ccccc1Cl	50.5*	4.0	3.4	-5.4	2.3	-2.6
CCC(C)(C)NC(=O)C(OC(=O)c1ccco1)c1ccccc1F (stereo not drawn)	2.9	3.7	-4.3	-16.8	2.1	7.0
COc1ccc2[nH]c3c(C)c4ccncc4c(C)c3c2c1	96.9*	11.8	-8.8	-4.6	.	-4.7
Cc1nnc(NC(=O)c2nc(S(=O)(=O)Cc3ccccc3C)ncc2Cl)s1	7.6	8.0	7.5	84.5*	11.8	17.7
O=C(N/N=C/c1cc(Cl)ccc1O)c1cccnc1	84.6*	-14.2	-8.1	31.2	1.6	0.8
Cc1ccccc1S(=O)(=O)NCC[C@@H]1CC[C@H](NC(=O)Nc2cccc(F)c2)[C@H](CO)O1	.	.	1.4	.	-7.4	.
COc1ccccc1NS(=O)(=O)c1cc(NC(=O)c2cccs2)ccc1N1CCCC1	8.7	-4.8	.	4.6	-8.4	12.4
CCN(CC)C1CC(=O)N(c2ccc(Br)cc2)C1=O (stereo not drawn)	2.7	112.1*	4.9	-13.4	4.2	-1.3
Cc1ccc(N/N=C2\CC(=O)c3ccccc32)cc1Cl	24.6	.	.	76.8*	.	.
CC1CCC2(CC1)NC(=S)N(c1ccccc1)N2 (stereo not drawn)	13.6	4.7	2.7	.	3.1	95.1*
CC1CCCN(CCCNC(=O)c2cc3c(Cl)nc4ccccc4c3s2)C1 (stereo not drawn)	-6.8	-9.0	9.5	85.5*	5.2	22.9
CS(=O)(=O)c1nc(-c2ccccc2)cc(C(F)(F)F)n1	-22.5	-4.6	4.7	107.2*	.	7.4
O=C(COc1ccccc1)NC1C(=O)N2C(C(=O)O)=C(Cl)CSC12 (stereo not drawn)	101.7*	-4.3	2.2	-22.4	5.4	-6.2
Cn1c(CNc2ccc(Cl)cc2)nnc1SCc1ccccc1	-2.3	121.0*	.	-7.0	-7.7	31.3
C(=N\Nc1nc2ccccc2[nH]1)/c1cccc2cccnc12	38.5	10.1	1.6	100.4*	5.7	12.0
C[C@H]1CN([C@@H](C)CO)C(=O)c2cc(N(C)C)ccc2O[C@H]1CN(C)S(=O)(=O)c1ccccc1	.	.	1.1	.	.	.
CCCNC(=O)C[C@H]1CC[C@H]2[C@H](COc3ccc(NC(=O)NC(C)C)cc3C(=O)N2C)O1	.	.	1.8	.	-19.3	.
O=C1COc2ccc(N3C(=O)C=CC3=O)cc2N1	-1.0	.	.	89.3*	.	.
COc1cc(OC)cc(C(=O)Nc2cccc(-c3ccc(N4CCOCC4)nn3)c2)c1	54.5*	-9.7	-8.7	.	-0.2	8.8
Cc1[nH]n(-c2ncc(-c3ccc(Cl)cc3)s2)c(=O)c1C(c1ccc(Cl)cc1)C(C#N)C#N (stereo not drawn)	97.0*	-59.3	.	96.2*	.	2.2

Assay outcomes as filed in PubChem.
